Experimental data from ChEMBL document CHEMBL5321203, “8-Amide and 8-carbamate substitution patterns as modulators of 7-hydroxy-4-methylcoumarin's antidepressant profile: Synthesis, biological evaluation and docking studies” (Eur J Med Chem, 2023).
Calls of active or inactive are those of the source. The rule behind the calls is not given here.

Experiments:
[1] = molecular target: T1, Amine oxidase [flavin-containing] A (Homo sapiens, UniProt P21397); assay: Inhibition of recombinant human MAO-A expressed in baculovirus infected BTITN-5B1-4 insect cells using p-tyramine as substrate incubated for 10 mins followed by substrate addition measured after 15 mins by Amplex Red assay; parameters: species or system BTI-TN-5B1-4
T1 sequence (P21397 whole entry): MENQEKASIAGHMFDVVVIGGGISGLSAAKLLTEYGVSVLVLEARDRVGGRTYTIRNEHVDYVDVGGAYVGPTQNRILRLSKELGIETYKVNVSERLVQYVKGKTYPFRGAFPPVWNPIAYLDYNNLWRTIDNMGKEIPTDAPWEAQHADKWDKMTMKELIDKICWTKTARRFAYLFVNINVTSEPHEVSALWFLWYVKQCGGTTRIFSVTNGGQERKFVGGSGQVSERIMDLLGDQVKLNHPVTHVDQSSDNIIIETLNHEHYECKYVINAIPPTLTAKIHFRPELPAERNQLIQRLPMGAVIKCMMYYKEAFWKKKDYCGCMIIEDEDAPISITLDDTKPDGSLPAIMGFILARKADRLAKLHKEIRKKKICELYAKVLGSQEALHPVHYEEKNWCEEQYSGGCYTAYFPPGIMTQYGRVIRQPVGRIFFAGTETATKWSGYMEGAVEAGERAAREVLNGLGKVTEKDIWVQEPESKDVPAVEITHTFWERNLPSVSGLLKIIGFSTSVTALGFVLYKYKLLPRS

[2] = molecular target: T1, Amine oxidase [flavin-containing] A; assay: Inhibition of recombinant human MAO-A expressed in baculovirus infected BTITN-5B1-4 insect cells using p-tyramine as substrate at 100 uM incubated for 10 mins followed by substrate addition measured after 15 mins by Amplex Red assay; conditions: bti-tn-5b1-4, 25 min
Summary of the method: (§1)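 Microsomal hMAO-A from baculovirus-infected BTI-TN 5B1-4 cells, 1.1 μg protein, in 0.05 M sodium phosphate pH 7.4, preincubated with compound 10 min at 37 °C. Started with 200 μM Amplex Red, 1 U/mL HRP and 1 mM p-tyramine (final). Resorufin fluorescence (ex 545/em 590 nm) read over 15 min at 37 °C; background without enzyme subtracted; vehicle controls run.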

[3] = molecular target: T2, Amine oxidase [flavin-containing] B (Homo sapiens, UniProt P27338); assay: Inhibition of recombinant human MAO-B expressed in baculovirus infected BTITN-5B1-4 insect cells using p-tyramine as substrate incubated for 10 mins followed by substrate addition measured after 15 mins by Amplex Red assay; parameters: species or system BTI-TN-5B1-4
T2 sequence (P27338 whole entry): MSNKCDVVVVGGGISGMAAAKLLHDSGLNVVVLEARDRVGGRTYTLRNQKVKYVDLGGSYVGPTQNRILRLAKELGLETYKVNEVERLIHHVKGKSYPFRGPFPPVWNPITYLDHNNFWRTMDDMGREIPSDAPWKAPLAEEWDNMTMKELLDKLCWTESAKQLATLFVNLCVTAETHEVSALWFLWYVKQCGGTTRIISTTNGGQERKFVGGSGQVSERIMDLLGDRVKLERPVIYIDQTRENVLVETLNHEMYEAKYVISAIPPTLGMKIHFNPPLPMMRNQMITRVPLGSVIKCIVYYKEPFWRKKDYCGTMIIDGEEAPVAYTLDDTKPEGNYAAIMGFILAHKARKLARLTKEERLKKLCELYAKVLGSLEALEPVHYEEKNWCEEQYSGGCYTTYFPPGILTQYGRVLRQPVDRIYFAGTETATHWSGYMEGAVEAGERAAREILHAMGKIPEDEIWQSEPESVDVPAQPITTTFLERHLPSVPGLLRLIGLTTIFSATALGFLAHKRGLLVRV

[4] = molecular target: T2, Amine oxidase [flavin-containing] B; assay: Inhibition of recombinant human MAO-B expressed in baculovirus infected BTITN-5B1-4 insect cells using p-tyramine as substrate at 100 uM incubated for 10 mins followed by substrate addition measured after 15 mins by Amplex Red assay relative to control; conditions: BTI-TN-5B1-4, human, 25 min
[5] = molecular target: T2, Amine oxidase [flavin-containing] B; assay: Inhibition of recombinant human MAO-B expressed in baculovirus infected BTITN-5B1-4 insect cells using p-tyramine as substrate at 100 uM incubated for 10 mins followed by substrate addition measured after 15 mins by Amplex Red assay; conditions: bti-tn-5b1-4, 25 min
[6] = molecular target: T1, Amine oxidase [flavin-containing] A; assay: Inhibition of recombinant human MAO-A expressed in baculovirus infected BTITN-5B1-4 insect cells using p-tyramine as substrate at 100 uM incubated for 10 mins followed by substrate addition measured after 15 mins by Amplex Red assay relative to control; conditions: BTI-TN-5B1-4, human, 25 min; summary of the method: as §1
SH-SY5Y = assay: Neurotoxicity against human SH-SY5Y cells assessed as reduction in cell viability at 100 uM incubated for 24 hrs by MTT assay; assay type: functional, cell-based
Summary of the method: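 SH-SY5Y cells in Ham's F12/EMEM 1:1 with 15% FBS, seeded at 2×10^5 cells/mL and grown 24 h. Treated with 100 μM compound (1% DMSO) for 24 h, then MTT for 2 h; formazan dissolved in DMSO and absorbance read at 540 nm. Viability as % of vehicle control; at least 3 experiments, ANOVA with Bonferroni test.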

[7] = Permeability coefficient of compound incubated for 120 mins by UV-Vis spectroscopy based PAMPA-BBB assay
[8] = Metabolic stability in human liver microsomes assessed as compound remaining at 1 uM measured upto 60 mins by UPLC-MS/MS analysis; assay type: ADME, Microsome; conditions: read-out: Stability
[9] = Metabolic stability in mouse liver microsomes assessed as compound remaining at 1 uM measured upto 60 mins by UPLC-MS/MS analysis; assay type: ADME, Microsome; conditions: read-out: Stability
[10] = Metabolic stability in human liver microsomes assessed as half life at 1 uM measured upto 60 mins by UPLC-MS/MS analysis; assay type: ADME, Microsome
[11] = Metabolic stability in mouse liver microsomes assessed as half life at 1 uM measured upto 60 mins by UPLC-MS/MS analysis; assay type: ADME, Microsome
[12] = Metabolic stability in human liver microsomes assessed as intrinsic clearance at 1 uM measured upto 60 mins by UPLC-MS/MS analysis; assay type: ADME, Microsome; conditions: read-out: CLH
[13] = Metabolic stability in mouse liver microsomes assessed as intrinsic clearance at 1 uM measured upto 60 mins by UPLC-MS/MS analysis; assay type: ADME, Microsome; conditions: read-out: CLH
[14] = Chemical stability of compound in CH3COONa/CH3COOH at pH 3.5 assessed as compound remaining at 10 uM incubated overnight by UPLC-MS/MS analysis; assay type: physicochemical; conditions: CH3COONa/CH3COOH buffer, read-out: Stability
Summary of the method: (§2)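 Overnight incubation at room temperature, 10 μM final. Buffers: pH 3.5 CH₃COONa/CH₃COOH 0.1 M; pH 7.4 NaH₂PO₄/NaHPO₄ 10 mM; pH 10.4 NaHCO₃/Na₂CO₃ 0.5 M. Aliquots taken at t = 0 and after incubation, analysed by UPLC-MS/MS; expressed as % remaining.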

[15] = Chemical stability of compound in NaH2PO4/NaHPO4 at pH 7.4 assessed as compound remaining at 10 uM incubated overnight by UPLC-MS/MS analysis; assay type: physicochemical; conditions: NaH2PO4/NaHPO4 buffer, read-out: Stability; summary of the method: as §2
[16] = Chemical stability of compound in NaHCO3/Na2CO3 at pH 10.4 assessed as compound remaining at 10 uM incubated overnight by UPLC-MS/MS analysis; assay type: physicochemical; conditions: NaHCO3/Na2CO3 buffer, read-out: Stability; summary of the method: as §2

Compound: Cc1cc(=O)oc2c(NC(=O)OCCl)c(O)ccc12
- IC50 [1]: 9.19 µM

Compound: Cc1cc(=O)oc2c(NC(=O)/C=C/c3ccccc3)c(O)ccc12
- IC50 [1]: 0.022 µM

Compound: Cc1cc(=O)oc2c(NC(=O)OC(C)C)c(O)ccc12
- IC50 [1]: 1.88 µM

Compound: Cc1cc(=O)oc2c(NC(=O)CC(C)(C)C)c(O)ccc12
- inhibition (INH) [2]: Not Active
- IC50 [3]: 7.35 µM

Compound: O=C(NCCN1CCOCC1)c1ccc(Cl)cc1 [MOCLOBEMIDE]
- inhibition at 100 µM [4]: 50%

Compound: Cc1cc(=O)oc2c(NC(=O)OCC(C)C)c(O)ccc12
- inhibition (INH) [2]: Not Active
- inhibition (INH) [5]: Not Active

Compound: Cc1cc(=O)oc2c(NC(=O)c3ccco3)c(O)ccc12
- inhibition at 100 µM [6]: 50%
- IC50 [3]: 17.3 µM

Compound: COC(=O)Nc1c(O)ccc2c(C)cc(=O)oc12
- inhibition (INH) [2]: Not Active
- inhibition at 100 µM [4]: 50%

Compound: Cc1cc(=O)oc2c(NC(=O)C(C)C)c(O)ccc12
- inhibition (INH) [2]: Not Active
- IC50 [3]: 31 µM
- inhibition (INH) [5]: Not Active

Compound: C=CC(=O)Nc1c(O)ccc2c(C)cc(=O)oc12
- IC50 [1]: 38.1 µM
- IC50 [3]: 16.3 µM

Compound: Cc1cc(=O)oc2c(NC(=O)CCl)c(O)ccc12
- inhibition (INH) [2]: Not Active
- IC50 [3]: 85.9 µM

Compound: Cc1cc(=O)oc2c(NC(=O)Oc3ccccc3)c(O)ccc12
- inhibition (INH) [2]: Not Active
- Activity (SH-SY5Y): Active

Compound: Cc1cc(=O)oc2c(NC(=O)OCc3ccccc3)c(O)ccc12
- IC50 [1]: 17.2 µM

Compound: CCC(=O)Nc1c(O)ccc2c(C)cc(=O)oc12
- inhibition (INH) [2]: Not Active
- IC50 [3]: 52.7 µM
- inhibition (INH) [5]: Not Active

Compound: COc1cc(C(=O)Nc2c(O)ccc3c(C)cc(=O)oc23)cc(OC)c1OC
- inhibition (INH) [2]: Not Active
- IC50 [3]: 68.3 µM
- inhibition at 100 µM [4]: 50%

Compound: CCOC(=O)Nc1c(O)ccc2c(C)cc(=O)oc12
- inhibition (INH) [5]: Not Active
- Papp at 2 h [7]: 4.9 ×10⁻⁶ cm/s

Compound: Cc1ccc(C(=O)Nc2c(O)ccc3c(C)cc(=O)oc23)cc1
- remaining at 1 h, 1 µM [8]: 0.5%
- remaining at 1 h, 1 µM [9]: 8.3%
- half-life at 1 µM [10]: 6.84 min
- half-life at 1 µM [11]: 17.1 min
- microsomal CLint at 1 µM [12]: 196 µL/min/mg
- microsomal CLint at 1 µM [13]: 131 µL/min/mg
- remaining at 10 µM [14]: 98%
- remaining at 10 µM [15]: 113%
- remaining at 10 µM [16]: 118%
- Papp at 2 h [7]: 8.6 ×10⁻⁶ cm/s
